The source made the active and inactive calls. The calls are words filed in the database; no cut-off is given here.
Experiments:
SiHa = test: Antiproliferative activity against human SiHa cells after 48 hrs by MTT assay; type: functional, cell-based
In short: (§1)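 Cells seeded at 5.0×10^3 per well and exposed to a range of compound concentrations for 48 h. MTT (2.5 mg/mL solution) was then added for 4 h, formazan was dissolved in DMSO, and OD was read at 570 nm. HL-60 was grown in RPMI-1640 with 10% FBS, the other lines in DMEM with 10% FBS, at 37 °C and 5% CO2. Triplicates; IC50 taken from mean OD versus concentration curves.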

HL-60 = test: Antiproliferative activity against human HL60 cells after 48 hrs by MTT assay; type: functional, cell-based; conditions: HL-60, 48 h; in short: as §1
HeLa = test: Antiproliferative activity against human HeLa cells after 48 hrs by MTT assay; type: functional, cell-based; in short: as §1
[1] = Stabilization of F10T hairpin duplex DNA (unknown origin) assessed as change in melting temperature at 1 uM by FRET assay
In short: (§2)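 FRET melting: 0.2 µM F21T or F10T (FAM/TAMRA-labelled), with or without 1.0 µM ligand, in 10 mM Tris-HCl pH 7.4 with 60 mM KCl. Excitation 470 nm, emission 530 nm, read every 1 °C from 37–99 °C at 1 °C/min with a 30 s hold. ΔTm = Tm(DNA+ligand) − Tm(DNA).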

Quadruplex DNA [2] = test: Stabilization of F21T telomeric G-quadruplex DNA (unknown origin) assessed as change in melting temperature at 1 uM by FRET assay; type: nucleic-acid assay; in short: as §2
Quadruplex DNA [3] = test: Binding affinity to HTG21 telomeric G-quadruplex DNA (unknown origin) by SPR method; type: nucleic-acid assay
In short: (§3)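 SPR: biotinylated HTG21 or hairpin DNA (200 nM) was folded in 50 mM Tris-HCl pH 7.4 with 100 mM KCl and captured to about 1,000 RU on an NLC chip against a blank reference cell. Ligand at 0.625–40 µM was injected at 25 µL/min (400 s association, 300 s dissociation) at 25 °C. The chip was regenerated with 1 M KCl and blank sensorgrams were subtracted.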

U2OS = test: Antiproliferative activity against human U2OS cells after 48 hrs by MTT assay; type: functional, cell-based; in short: as §1
[4] = Binding affinity to hairpin duplex DNA (unknown origin) at 40 uM by SPR method; in short: as §3
A549 = test: Antiproliferative activity against human A549 cells after 48 hrs by MTT assay; type: functional, cell-based; conditions: A549, 48 h; in short: as §1

Compound	IC50 (SiHa) [µM]	IC50 (HL-60) [µM]	IC50 (HeLa) [µM]	ΔTm [1] [°C]	ΔTm (Quadruplex DNA [2]) [°C]	Kd (Quadruplex DNA [3]) [µM]	IC50 (U2OS) [µM]	Activity [4]	IC50 (A549) [µM]
CN(C)CCCNc1cc2nc(/C=C3\C(=O)Nc4cc(N5CCOCC5)c(F)cc43)[nH]c(=O)c2cc1F	> 50	3.4	30.1	0.1	11.9	> 40	> 50	inactive	> 50
O=C1Nc2cc(N3CCOCC3)c(F)cc2/C1=C/c1nc2cc(NCCCN3CCOCC3)c(F)cc2c(=O)[nH]1	> 50	> 50	> 50	0.2	5.2	> 40	> 50	inactive	> 50
CN1CCN(c2cc3c(cc2F)/C(=C/c2nc4cc(NCCCN5CCCC5)c(F)cc4c(=O)[nH]2)C(=O)N3)CC1	9.4	2.9	9	0.3	23.6	7.9	16.4	inactive	25.3
CN1CCN(CCCNc2cc3nc(/C=C4\C(=O)Nc5cc(N6CCN(C)CC6)c(F)cc54)[nH]c(=O)c3cc2F)CC1	2.8	3.3	8.8	0.1	19.8	9.6	12.7	inactive	9.7
CN(C)CCCNc1cc2nc(/C=C3\C(=O)Nc4cc(N(C)CCCN(C)C)c(F)cc43)[nH]c(=O)c2cc1F	2.9	6.5	7.1	0.3	18.2	18	8.3	inactive	14.3
CN1CCN(c2ccc3c(c2)NC(=O)/C3=C\c2nc3cc(NCCN4CCCCC4)c(F)cc3c(=O)[nH]2)CC1	5.4	2.8	20.5	0.2	18.7	> 40	3.6	inactive	1.8
CCN(CC)CCCNc1cc2nc(/C=C3\C(=O)Nc4cc(N5CCOCC5)c(F)cc43)[nH]c(=O)c2cc1F	43.6	4.2	34.3	0.1	9	> 40	32.4	inactive	> 50
CN(C)CCCNc1cc2nc(/C=C3\C(=O)Nc4ccccc43)[nH]c(=O)c2cc1F	17.1	3.2	13.4	0.2	11.8	> 40	18.7	inactive	14.8
CN1CCN(c2cc3c(cc2F)/C(=C/c2nc4cc(NCCN5CCCC5)c(F)cc4c(=O)[nH]2)C(=O)N3)CC1	9.3	2.7	10.5	0.1	22.7	21	7.1	inactive	5.6
CCN(CC)CCCN1C(=O)/C(=C\c2nc3cc(N4CCN(C)CC4)c(F)cc3c(=O)[nH]2)c2ccccc21	> 50	13.2	> 50	0.3	5.8	> 40	> 50	inactive	> 50
CN(C)CCNc1cc2nc(/C=C3\C(=O)Nc4cc(N5CCN(C)CC5)ccc43)[nH]c(=O)c2cc1F	3.4	7.8	15.7	0.2	18	> 40	6.3	inactive	2.2
CCN(CC)CCNc1cc2nc(/C=C3\C(=O)Nc4cc(N5CCN(C)CC5)c(F)cc43)[nH]c(=O)c2cc1F	12.4	1.7	9	0.3	23.1	22	8.2	inactive	6.1
O=C1Nc2cc(N3CCOCC3)c(F)cc2/C1=C/c1nc2cc(NCCCN3CCCC3)c(F)cc2c(=O)[nH]1	42.5	3.8	> 50	0.3	8.4	> 40	> 50	inactive	> 50

Source: ChEMBL document CHEMBL4177752, “Discovery of Novel Schizocommunin Derivatives as Telomeric G-Quadruplex Ligands That Trigger Telomere Dysfunction and the Deoxyribonucleic Acid (DNA) Damage Response” (J Med Chem, 2018)
